Screening results as filed in PubChem BioAssay.
T cell HTS: modulates CD8 T cell binding to vesicles. 2C CD8+ T cell-vesicle binding, flow cytometry; hits give low values. 330,000 tested, 0.068% active. response (vesicle binding), % at 7 µM. AID 2052;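 active = response, share of CD8 T cells binding vesicles, and their 90th percentile fluorescence all below set limits, cut at about 80% in these data, passing the limit was not always enough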;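 note: values below 100% mean blocked vesicle binding to the CD8+ T cells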
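Material: 2C TCR transgenic mouse naive CD8+ T cells, MACS-purified. Also added: QL9-charged Drosophila Ld/ICAM-1/B7-1 vesicles. Timing: binding 1.5 h at 37 °C. Measured by: high-throughput flow cytometry with anti-B7-1 and anti-CD8 staining. Read-out: percent CD8+ FL2 mean versus row control. Controls: Unloaded micro-vesicles (low), QL9 vesicles with 0.7% DMSO (high).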
Rtt109 HAT inh: inhibitors of Candida albicans Rtt109/Vps75 histone acetyltransferase; purified Rtt109/Vps75, ThioGlo CoA-SH fluorescence, 4 h; AID 540336; Q5AAJ8; inhibition, % at 34.9 µM; 330,000 tested, 0.16% active;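 active = inhibition of at least 50% in every replicate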
GRIN3A LBD mod: NR3A (human) ligand-binding domain modulation; NR3A LBD differential scanning fluorimetry, Tm shift; 0% = protein alone, 100% = glycine-bound protein; Tm shift relative to glycine control, % at 25 µM; 340,000 tested, 2.5% active; AID 1259313;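 active = melting temperature shift of at least 10% of the positive control shift, at one fixed dose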
GASC-1 inh: inhibitors of human GASC-1 (JMJD2C) demethylase | Q9H3R0 | 330,000 tested, 0.069% active | inhibition, % at 2.35 µM | GST-JMJD2C(1-420) H3K9me3 demethylation, DELFIA europium;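 active = more than half of a compound's replicate wells show inhibition beyond 50%, single wells judged on their own value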;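 note: signal counts dimethyl H3K9 product captured on neutravidin plate; 0% = median of DMSO wells and 100% = 0.3 times that DMSO median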
Target sequence (Q9H3R0 1-420 limits assumed): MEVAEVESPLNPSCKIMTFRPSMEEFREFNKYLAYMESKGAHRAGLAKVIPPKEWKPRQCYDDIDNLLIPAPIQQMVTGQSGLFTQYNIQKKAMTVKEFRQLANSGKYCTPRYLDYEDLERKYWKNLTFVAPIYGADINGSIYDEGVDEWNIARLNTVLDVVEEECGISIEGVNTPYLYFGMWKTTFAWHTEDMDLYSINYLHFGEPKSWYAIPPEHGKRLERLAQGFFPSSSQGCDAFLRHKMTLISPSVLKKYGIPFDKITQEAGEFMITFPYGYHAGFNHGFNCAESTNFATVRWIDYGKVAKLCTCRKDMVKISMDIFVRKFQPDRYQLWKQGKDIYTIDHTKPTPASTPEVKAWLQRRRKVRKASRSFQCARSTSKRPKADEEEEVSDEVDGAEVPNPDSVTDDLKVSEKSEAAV
* hit, by the source's call. Hits are enriched below; roughly 2.8% of the tested compounds scored in any of these assays.

Results for O=C1CC(N(CCc2ccccc2)C(=S)Nc2ccccc2)C(=O)N1c1ccccc1 (stereo unspecified) ?
T cell HTS: 100; Rtt109 HAT inh: 6; GRIN3A LBD mod: 17*; GASC-1 inh: -2

What do the screens show for `CCc1cccc(CC)c1NC(=O)COC(=O)Cc1ccsc1`?
T cell HTS: 216; Rtt109 HAT inh: 24; GRIN3A LBD mod: -3; GASC-1 inh: 3

Results for O=C(COC(=O)c1ccc(NS(=O)(=O)c2cccs2)cc1O)Nc1nc2ccccc2s1 ?
T cell HTS: 381; Rtt109 HAT inh: 7; GRIN3A LBD mod: 19*; GASC-1 inh: 1

What do the screens show for `COc1ccc(C(=O)CCC(C)(C)[N+](=O)[O-])cc1OC`?
T cell HTS: 60*; Rtt109 HAT inh: -6; GRIN3A LBD mod: -3; GASC-1 inh: 18

How did CCOc1cc(C(=O)O)cc(Cl)c1OC do in these assays?
T cell HTS: 247; Rtt109 HAT inh: -9; GRIN3A LBD mod: 21*; GASC-1 inh: 2

How did CCOC(=O)c1c(C)[nH]c(C(=O)OCC(=O)Nc2sccc2C(N)=O)c1C do in these assays?
T cell HTS: 415; Rtt109 HAT inh: -3; GRIN3A LBD mod: 29*; GASC-1 inh: -6

Results for CCOC(=O)C1=NOC(CNC(=O)c2c(-c3ccccc3Cl)noc2C)C1 (stereo unspecified) ?
T cell HTS: 402; Rtt109 HAT inh: -3; GRIN3A LBD mod: 14*; GASC-1 inh: -1

What do the screens show for `Cc1c(C(=O)O)sc(S(=O)(=O)N2CCN(C(=O)CC(C)c3ccccc3)CC2)c1C(=O)O` (stereo unspecified)?
Rtt109 HAT inh: 4; GRIN3A LBD mod: 0

What do the screens show for `Nc1cc2c(cc1Cl)-c1ccc([N+](=O)[O-])cc1C2=NO`?
Rtt109 HAT inh: 2; GRIN3A LBD mod: 477*

What do the screens show for `O=C(Nc1cccc(Cl)c1)c1nc[nH]c1C(=O)NCc1ccccc1`?
T cell HTS: 585; Rtt109 HAT inh: -5; GRIN3A LBD mod: 17*; GASC-1 inh: 0

How did O=C(Cc1ccc(F)cc1)N[C@@H]1c2ccccc2CC[C@@H]1O do in these assays?
Rtt109 HAT inh: -12; GRIN3A LBD mod: 5

How did CC(=NNC(=S)N1CCCCC1)c1cccc(C)n1 do in these assays?
Rtt109 HAT inh: -7; GRIN3A LBD mod: 0

Results for Cc1cccc(NC(=O)c2cc(-c3cc(C)ccc3O)n[nH]2)c1 ?
T cell HTS: 129; Rtt109 HAT inh: -12; GRIN3A LBD mod: 30*; GASC-1 inh: 3

How did CCOC(=O)c1ccc(NS(=O)(=O)c2cc3c4c(c2)CCN4C(=O)CC3)cc1 do in these assays?
T cell HTS: 291; Rtt109 HAT inh: 2; GRIN3A LBD mod: 0; GASC-1 inh: 60

Results for O=C(/C=C/c1ccc(O)cc1)c1ccc(O)cc1O ?
T cell HTS: inactive; Rtt109 HAT inh: -1; GRIN3A LBD mod: 28*; GASC-1 inh: 2

Results for O=C(Nc1ccc(F)cc1)Nc1ccccc1NS(=O)(=O)c1cccs1 ?
T cell HTS: 230; Rtt109 HAT inh: -4; GRIN3A LBD mod: 30*; GASC-1 inh: 4

Results for Cc1c(C(=O)NCc2ccccc2CN2CCCC2)oc2ccc(F)cc12 ?
T cell HTS: 382; Rtt109 HAT inh: 10; GRIN3A LBD mod: 1; GASC-1 inh: 5

What do the screens show for `COc1cc(Nc2ccccc2Cl)c([N+](=O)[O-])nc1[N+](=O)[O-]`?
T cell HTS: inactive; Rtt109 HAT inh: 5; GRIN3A LBD mod: 11*; GASC-1 inh: 15

Results for CCOc1ccc(NC(=O)/C=C/c2ccccc2)c([N+](=O)[O-])c1 ?
T cell HTS: 342; Rtt109 HAT inh: 14; GRIN3A LBD mod: 15*; GASC-1 inh: -11

How did COc1ccc(NC(=O)c2cccc(F)c2)cc1Cl do in these assays?
T cell HTS: 330; Rtt109 HAT inh: -8; GRIN3A LBD mod: 10*; GASC-1 inh: -7

Results for NS(=O)(=O)c1ccc(CNC(=O)Cc2ccc(S(=O)(=O)N3CCOCC3)s2)cc1 ?
T cell HTS: 227; Rtt109 HAT inh: 0; GRIN3A LBD mod: 1; GASC-1 inh: -10

Results for COc1ccc([C@H]2CC(=O)C=C(c3ccc(F)cc3OCc3ccccc3)C2)cc1OC ?
T cell HTS: 0; Rtt109 HAT inh: -5; GRIN3A LBD mod: 12*; GASC-1 inh: -2

Results for CN(C)c1ccc(/C=N/n2c(C3CCCCC3)n[nH]c2=S)cc1 ?
T cell HTS: 264; GRIN3A LBD mod: -7; GASC-1 inh: 23

How did O=C1C=C(c2ccc3ccccc3c2)C[C@@H](c2ccc(F)cc2)C1 do in these assays?
T cell HTS: 566; Rtt109 HAT inh: -5; GRIN3A LBD mod: -1; GASC-1 inh: 0

How did COc1cc(C(=O)NCCNC(=O)c2ccco2)cc(OC)c1OC do in these assays?
Rtt109 HAT inh: 13; GRIN3A LBD mod: -5

What do the screens show for `CN(C)Cc1c(C(=O)N/N=C/c2ccc(OCc3ccc(F)cc3)cc2)nnn1-c1nonc1N`?
T cell HTS: 370; Rtt109 HAT inh: 17; GRIN3A LBD mod: 7; GASC-1 inh: 10

How did O=C(CN1CCc2ccccc2C1)Nc1ccccc1C(F)(F)F do in these assays?
T cell HTS: 312; Rtt109 HAT inh: -4; GRIN3A LBD mod: 2; GASC-1 inh: 5

How did O=C(Nc1ccc(Cl)c(Cl)c1)Nc1ccc(N2CCCC2)c(S(=O)(=O)Nc2ccccc2Cl)c1 do in these assays?
T cell HTS: 281; Rtt109 HAT inh: -1; GRIN3A LBD mod: 30*; GASC-1 inh: 1

Results for COc1ccc(NC(=O)c2ccc(-c3ccc(C(C)=O)cc3)o2)cn1 ?
T cell HTS: 314; Rtt109 HAT inh: 3; GRIN3A LBD mod: 27*; GASC-1 inh: 6

What do the screens show for `COc1ccc(/C=N/NC(=O)c2ccncc2)c(OC)c1`?
T cell HTS: 158; Rtt109 HAT inh: 14; GRIN3A LBD mod: 20*; GASC-1 inh: -29

What do the screens show for `Cc1cc(C)c(NC(=O)CN(C)C(=O)CCC(=O)c2ccc(C)s2)c(C)c1`?
T cell HTS: 157; Rtt109 HAT inh: 37; GRIN3A LBD mod: 0

How did CCCN1C(=O)/C(=C/c2nc3ccccc3c(=O)[nH]2)c2ccccc21 do in these assays?
T cell HTS: 396; Rtt109 HAT inh: 4; GRIN3A LBD mod: 25*; GASC-1 inh: 4

What do the screens show for `Nc1nonc1-n1nnc(C(=O)N/N=C/c2ccc3c(c2)OCO3)c1-c1ccccc1`?
T cell HTS: 313; Rtt109 HAT inh: -8; GRIN3A LBD mod: 8; GASC-1 inh: -39

What do the screens show for `COc1ccc(Cn2c(C(C)C)nc3sc4ccccc4c(=O)c3c2=O)cc1`?
T cell HTS: 162; Rtt109 HAT inh: -7; GRIN3A LBD mod: -2; GASC-1 inh: 10

Results for COc1ccccc1OC(C)C(=O)O (stereo unspecified) ?
T cell HTS: 250; Rtt109 HAT inh: -13; GRIN3A LBD mod: 13*; GASC-1 inh: 7

Results for Cc1ccc(-n2nc3ccc(NC(=O)c4ccco4)cc3n2)cc1 ?
T cell HTS: 251; Rtt109 HAT inh: -11; GRIN3A LBD mod: 10; GASC-1 inh: 2
